ChEMBL document CHEMBL1129282, “High-affinity partial agonist imidazo[1,5-a]quinoxaline amides, carbamates, and ureas at the gamma-aminobutyric acid A/benzodiazepine receptor complex” (J Med Chem, 1996)
Calls of active or inactive are those of the source.

How the values were obtained:
[1] = biological target: GABA-A receptor; anion channel (Rattus norvegicus) (UniProt O09028+P15431+P18506+P18508+P19969+P20236+P23574+P23576+P28471+P28473+P30191+P62813+P63079+P63138+Q91ZM7+Q9ES14); conditions: Brain, Brain membranes
[2] = biological target: GABA-A receptor; anion channel; test: Inhibition of [3H]flunitrazepam binding to GABA-A receptor of rat cortical membranes; assay type: cell membranes, Membrane
Rattus norvegicus [3] = species on record: Rattus norvegicus; test: In vitro [36Cl]-uptake in rat cerebrocortical synaptoneurosomes; assay type: functional; parameters: unit not given here
Procedure, shortened: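 Rat cerebrocortical synaptoneurosomes (1 mg protein) preincubated 5 min at 30 °C, then mixed with medium containing 0.2 µCi Na36Cl/mL, 118 mM NaCl, 5 mM KCl, 1.8 mM MgSO4, 20 mM Hepes/Tris pH 7.0, ± drug (methanol ≤0.4%). Uptake stopped after 5 s with ice-cold buffer, rapid filtration, four washes, radioactivity counted.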

Mus musculus [4] = test: Ethanol potentiation activity was measured as loss of righting reflex in male CF-1 mice after oral administration; assay type: functional
Mus musculus [5] = test: In vivo antagonistic activity against benzodiazepine in mice after ip administration; assay type: functional
Procedure, shortened: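 Male CF-1 mice injected ip simultaneously with triazolam 1 mg/kg and test compound starting at […], in 0.25% aqueous methyl cellulose. Loss of traction scored 15 min later. Absence of triazolam effect indicated antagonism; lower doses at 0.5 log intervals then tested to establish ED50.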

Rattus norvegicus [6] = test: Antagonistic activity against metrazole-induced clonic convulsions in rat after ip injection; assay type: functional
Mus musculus [7] = species on record: Mus musculus; test: Acute electroshock physical dependence activity was evaluated; IA=Inactive; assay type: functional, organism-based
Procedure, shortened: (§1)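 Male CF-1 mice, 10/group, dosed sc twice daily (0800, and 1600 at twice the 0800 dose) for 3 days. 24 h after last dose, iv flumazenil 2.5 mg/kg in 5% aqueous N,N-dimethylacetamide. Electroshock seizure threshold (MA50) measured 5 min later versus saline-treated, flumazenil-injected controls. Compound scored active if threshold lowered beyond control interval.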

Mus musculus [8] = test: Ethanol potentiation activity was measured as loss of traction response in male CF-1 mice after oral administration; assay type: functional
Mus musculus [9] = species on record: Mus musculus; test: Acute electroshock physical dependence activity was evaluated; A=Active; assay type: functional, organism-based
Procedure, shortened: as §1

CN(C)C(=O)N1Cc2c(-c3noc(C4CC4)n3)ncn2-c2ccc(F)cc21
[35S] TBPS shift [1]: 0.99
Ki [2]: 0.61 nM
36Cl- uptake (Rattus norvegicus [3]): 0.95

CC(C)c1nc(-c2ncn3c2CN(C(=O)N2CCCC2)c2ccccc2-3)no1
[35S] TBPS shift [1]: 0.69
Ki [2]: 1.1 nM
ED50 (Mus musculus [4]): > 30 mg/kg
ED50 (Mus musculus [5]): > 30 mg/kg
ED50 (Rattus norvegicus [6]): 11 mg/kg
Activity (Mus musculus [7]): inactive
36Cl- uptake (Rattus norvegicus [3]): 0.4
ED50 (Mus musculus [8]): 17 mg/kg

O=C(N1CCCC1)N1Cc2c(-c3noc(C4CC4)n3)ncn2-c2cccc(F)c21
[35S] TBPS shift [1]: 1
Ki [2]: 0.64 nM
ED50 (Rattus norvegicus [6]): > 50 mg/kg
36Cl- uptake (Rattus norvegicus [3]): 0.59

O=C(Sc1ccccc1)N1Cc2c(-c3noc(C4CC4)n3)ncn2-c2ccccc21
[35S] TBPS shift [1]: 1.1
Ki [2]: 11 nM
ED50 (Rattus norvegicus [6]): > 50 mg/kg
36Cl- uptake (Rattus norvegicus [3]): 0.5

CCSC(=O)N1Cc2c(-c3noc(C4CC4)n3)ncn2-c2ccccc21
[35S] TBPS shift [1]: 1.1
Ki [2]: 2.1 nM
ED50 (Rattus norvegicus [6]): 1.3 mg/kg
36Cl- uptake (Rattus norvegicus [3]): 1.1

O=C(N1CCCC1)N1Cc2c(-c3noc(C4CC4)n3)ncn2-c2ccc(Cl)cc21
[35S] TBPS shift [1]: 0.93
Ki [2]: 1.1 nM
ED50 (Mus musculus [4]): > 30 mg/kg
ED50 (Mus musculus [5]): > 30 mg/kg
ED50 (Rattus norvegicus [6]): 0.6 mg/kg
Activity (Mus musculus [7]): inactive
ED50 (Mus musculus [8]): 0.4 mg/kg

O=C(N1CCCC1)N1Cc2c(-c3noc(C4CC4)n3)ncn2-c2ccccc21
[35S] TBPS shift [1]: 0.41
Ki [2]: 0.45 nM
ED50 (Rattus norvegicus [6]): 0.24 mg/kg
36Cl- uptake (Rattus norvegicus [3]): 0.5

CCc1nc(-c2ncn3c2CN(C(=O)N2CCCC2)c2ccccc2-3)no1
[35S] TBPS shift [1]: 0.39
Ki [2]: 0.65 nM
ED50 (Rattus norvegicus [6]): > 50 mg/kg
36Cl- uptake (Rattus norvegicus [3]): 0.25

O=C(N1CCOCC1)N1Cc2c(-c3noc(C4CC4)n3)ncn2-c2ccccc21
[35S] TBPS shift [1]: 0.84
Ki [2]: 0.81 nM
ED50 (Rattus norvegicus [6]): 0.84 mg/kg
36Cl- uptake (Rattus norvegicus [3]): 0.15

CC(C)(C)OC(=O)N1Cc2c(-c3noc(C4CC4)n3)ncn2-c2ccccc21
[35S] TBPS shift [1]: 2.9
ED50 (Rattus norvegicus [6]): 0.06 mg/kg

CC1(C)c2c(-c3noc(C4CC4)n3)ncn2-c2ccccc2N1C(N)=O
[35S] TBPS shift [1]: 0.6
Ki [2]: 86 nM
ED50 (Rattus norvegicus [6]): > 50 mg/kg
36Cl- uptake (Rattus norvegicus [3]): 0.22

CN(C)C(=O)N1Cc2c(-c3noc(C4CC4)n3)ncn2-c2cccc(Cl)c21
[35S] TBPS shift [1]: 0.62
Ki [2]: 0.71 nM
ED50 (Rattus norvegicus [6]): > 50 mg/kg
36Cl- uptake (Rattus norvegicus [3]): 0.83

NC(=O)N1Cc2c(-c3noc(C4CC4)n3)ncn2-c2ccccc21
[35S] TBPS shift [1]: 0.61
Ki [2]: 7.2 nM
ED50 (Rattus norvegicus [6]): 13 mg/kg
36Cl- uptake (Rattus norvegicus [3]): 0.75

CNC(=O)N1c2ccccc2-n2cnc(-c3noc(C4CC4)n3)c2C1(C)C
[35S] TBPS shift [1]: 0.71
Ki [2]: 21 nM
ED50 (Rattus norvegicus [6]): > 50 mg/kg
36Cl- uptake (Rattus norvegicus [3]): 0.67

O=C(c1ccc[nH]1)N1Cc2c(-c3noc(C4CC4)n3)ncn2-c2ccccc21
[35S] TBPS shift [1]: 0.92
Ki [2]: 1.1 nM
ED50 (Rattus norvegicus [6]): 4.4 mg/kg
36Cl- uptake (Rattus norvegicus [3]): 1.1

O=C(Nc1ccccc1)N1Cc2c(-c3noc(C4CC4)n3)ncn2-c2ccccc21
[35S] TBPS shift [1]: 1.3
Ki [2]: 16 nM
ED50 (Rattus norvegicus [6]): > 50 mg/kg
36Cl- uptake (Rattus norvegicus [3]): 0.29

O=C(N1CCCC1)N1Cc2c(-c3noc(C4CC4)n3)ncn2-c2cccc(Cl)c21
[35S] TBPS shift [1]: 0.6
ED50 (Rattus norvegicus [6]): > 50 mg/kg
36Cl- uptake (Rattus norvegicus [3]): 0.56

CC1(C)c2c(-c3noc(C4CC4)n3)ncn2-c2ccc(Cl)cc2N1C(=O)N1CCCC1
[35S] TBPS shift [1]: 0.67
Ki [2]: 3.3 nM
ED50 (Mus musculus [4]): > 30 mg/kg
ED50 (Mus musculus [5]): 9 mg/kg
ED50 (Rattus norvegicus [6]): 35 mg/kg
Activity (Mus musculus [7]): inactive
36Cl- uptake (Rattus norvegicus [3]): 1.04
ED50 (Mus musculus [8]): 0.2 mg/kg

O=C(c1ccccn1)N1Cc2c(-c3noc(C4CC4)n3)ncn2-c2ccccc21
[35S] TBPS shift [1]: 0.27
Ki [2]: 1.1 nM
ED50 (Rattus norvegicus [6]): > 50 mg/kg

CN(C)C(=O)N1c2ccccc2-n2cnc(-c3noc(C4CC4)n3)c2C1(C)C
[35S] TBPS shift [1]: 0.97
Ki [2]: 3.1 nM
ED50 (Rattus norvegicus [6]): > 50 mg/kg
36Cl- uptake (Rattus norvegicus [3]): 0.34

CSC(=O)N1Cc2c(-c3noc(C4CC4)n3)ncn2-c2ccccc21
[35S] TBPS shift [1]: 0.92
Ki [2]: 1.3 nM
Activity (Mus musculus [9]): Active
ED50 (Mus musculus [4]): > 30 mg/kg
ED50 (Mus musculus [5]): > 30 mg/kg
ED50 (Rattus norvegicus [6]): 6.2 mg/kg
36Cl- uptake (Rattus norvegicus [3]): 0.73
ED50 (Mus musculus [8]): 0.3 mg/kg

CSC(=O)N1c2ccccc2-n2cnc(-c3noc(C4CC4)n3)c2C1(C)C
[35S] TBPS shift [1]: 0.8
Ki [2]: 5.1 nM
ED50 (Rattus norvegicus [6]): > 50 mg/kg
36Cl- uptake (Rattus norvegicus [3]): 1

CN(C)C(=O)N1Cc2c(-c3noc(C4CC4)n3)ncn2-c2ccc(Cl)cc21
[35S] TBPS shift [1]: 0.88
Ki [2]: 3.7 nM

CC(=O)N1c2ccccc2-n2cnc(-c3noc(C4CC4)n3)c2C1(C)C
[35S] TBPS shift [1]: 0.7
ED50 (Rattus norvegicus [6]): 30 mg/kg

COC(=O)N1c2ccccc2-n2cnc(-c3noc(C4CC4)n3)c2C1(C)C
[35S] TBPS shift [1]: 0.8
ED50 (Rattus norvegicus [6]): > 50 mg/kg
36Cl- uptake (Rattus norvegicus [3]): 0.4

O=C(c1ccco1)N1Cc2c(-c3noc(C4CC4)n3)ncn2-c2ccccc21
[35S] TBPS shift [1]: 0.98
Ki [2]: 0.43 nM
ED50 (Rattus norvegicus [6]): 21 mg/kg
36Cl- uptake (Rattus norvegicus [3]): 0.55

CC(C)(C)c1nc(-c2ncn3c2CN(C(=O)N2CCCC2)c2ccccc2-3)no1
[35S] TBPS shift [1]: 0.76
Ki [2]: 14.7 nM
ED50 (Rattus norvegicus [6]): 18 mg/kg
36Cl- uptake (Rattus norvegicus [3]): 1.2

CC1(C)c2c(-c3noc(C4CC4)n3)ncn2-c2ccccc2N1C(=O)N1CCCC1
[35S] TBPS shift [1]: 0.84
Ki [2]: 2.9 nM
ED50 (Rattus norvegicus [6]): > 50 mg/kg
36Cl- uptake (Rattus norvegicus [3]): 0.5

CNC(=O)N1Cc2c(-c3noc(C4CC4)n3)ncn2-c2ccccc21
[35S] TBPS shift [1]: 0.95
Ki [2]: 2.8 nM
Activity (Mus musculus [9]): Active
ED50 (Mus musculus [4]): 11 mg/kg
ED50 (Mus musculus [5]): 22 mg/kg
ED50 (Rattus norvegicus [6]): 11 mg/kg
36Cl- uptake (Rattus norvegicus [3]): 0.53
ED50 (Mus musculus [8]): 2.7 mg/kg

CN(C)C(=O)N1c2cc(Cl)ccc2-n2cnc(-c3noc(C4CC4)n3)c2C1(C)C
[35S] TBPS shift [1]: 0.79
Ki [2]: 3.1 nM
Activity (Mus musculus [9]): Active
ED50 (Mus musculus [4]): 17 mg/kg
ED50 (Rattus norvegicus [6]): 7.4 mg/kg
36Cl- uptake (Rattus norvegicus [3]): 1.33
ED50 (Mus musculus [8]): 3 mg/kg

O=C(N1CCCC1)N1Cc2c(-c3noc(C4CC4)n3)ncn2-c2ccc(F)cc21
[35S] TBPS shift [1]: 1.25
Ki [2]: 0.56 nM
ED50 (Rattus norvegicus [6]): > 50 mg/kg
36Cl- uptake (Rattus norvegicus [3]): 0.69

CC(C)OC(=O)N1Cc2c(-c3noc(C4CC4)n3)ncn2-c2ccccc21
[35S] TBPS shift [1]: 1.1
Ki [2]: 1.8 nM
ED50 (Rattus norvegicus [6]): 1.9 mg/kg

CC(C)NC(=O)N1Cc2c(-c3noc(C4CC4)n3)ncn2-c2ccccc21
[35S] TBPS shift [1]: 1.1
Ki [2]: 3.4 nM
ED50 (Rattus norvegicus [6]): 11 mg/kg

CN(C)C(=O)N1Cc2c(-c3noc(C4CC4)n3)ncn2-c2cccc(F)c21
[35S] TBPS shift [1]: 0.84
Ki [2]: 0.89 nM
Activity (Mus musculus [9]): Active
ED50 (Mus musculus [4]): > 30 mg/kg
ED50 (Mus musculus [5]): 4 mg/kg
ED50 (Rattus norvegicus [6]): 21 mg/kg
36Cl- uptake (Rattus norvegicus [3]): 0.6
ED50 (Mus musculus [8]): 3 mg/kg

COC(=O)N1Cc2c(-c3noc(C4CC4)n3)ncn2-c2ccccc21
[35S] TBPS shift [1]: 0.7
Ki [2]: 1.5 nM
ED50 (Rattus norvegicus [6]): 4.4 mg/kg

O=C(N1Cc2c(-c3noc(C4CC4)n3)ncn2-c2ccccc21)C(F)(F)F
[35S] TBPS shift [1]: 0.73
Ki [2]: 143 nM
ED50 (Rattus norvegicus [6]): 35 mg/kg

CCN(CC)C(=O)N1Cc2c(-c3noc(C4CC4)n3)ncn2-c2ccccc21
[35S] TBPS shift [1]: 0.82
Ki [2]: 0.85 nM
ED50 (Mus musculus [4]): > 30 mg/kg
ED50 (Mus musculus [5]): 4 mg/kg
ED50 (Rattus norvegicus [6]): 15 mg/kg
Activity (Mus musculus [7]): inactive
36Cl- uptake (Rattus norvegicus [3]): 0.62
ED50 (Mus musculus [8]): > 30 mg/kg
